# Experimental data: ChEMBL document CHEMBL1799937, “Streptothricin derivatives from Streptomyces sp. I08A 1776” (J Nat Prod, 2011)
# pIC50: −log10 of the molar value.
# Experiments:
# [1] = tested on: Staphylococcus aureus; assay: Antibacterial activity against Staphylococcus aureus ATCC 25923 after 24 hrs by broth dilution method; type: functional; settings: ATCC 25923, 24 h
# In short: (§1)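 CLSI broth microdilution in Mueller-Hinton broth, with levofloxacin as positive control. Final inoculum was 1 × 10^5 cfu/mL. Compounds were tested at final concentrations from 128 to 0.125 μg/mL in 2-fold serial dilutions. Plates were incubated for 24 h at 37 °C. MIC was read as the lowest concentration giving no visible growth.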
# [2] = tested on: Enterococcus faecalis; assay: Antibacterial activity against Enterococcus faecalis ATCC 29212 after 24 hrs by broth dilution method; type: functional; settings: ATCC 29212, 24 h; in short: as §1
# [3] = tested on: Bacillus subtilis; assay: Antibacterial activity against Bacillus subtilis ATCC 6633 after 24 hrs by broth dilution method; type: functional; settings: ATCC 6633, 24 h; in short: as §1
# [4] = tested on: Mycolicibacterium smegmatis; assay: Antibacterial activity against Mycobacterium smegmatis MC2 155 after 24 hrs by broth dilution method; type: functional; settings: str. MC2 155, 24 h
# In short: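 CLSI broth microdilution MIC. Medium: Middlebrook 7H9 broth. Serial 2-fold dilutions give final concentrations of 128 to 0.125 μg/mL. Final inoculum is 1 × 10^5 cfu/mL. Incubation is 24 h at 37 °C. MIC is the lowest concentration with no visible growth. Levofloxacin serves as positive control.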
# [5] = tested on: Mycobacterium tuberculosis; assay: Antibacterial activity against Mycobacterium tuberculosis H37Rv after 14 days by broth dilution method; type: functional; settings: 336 h
# In short: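 Broth microdilution per CLSI in Middlebrook 7H9 broth. Compounds run at final 128 to 0.125 μg/mL (2-fold series) against an inoculum of 1 × 10^5 cfu/mL final. Plates incubated 14 days at 37 °C. Endpoint is the lowest concentration without visible growth. Levofloxacin is the positive control.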
# [6] = tested on: Pseudomonas aeruginosa; assay: Antibacterial activity against Pseudomonas aeruginosa ATCC 27853 after 24 hrs by broth dilution method; type: functional; settings: ATCC 27853, 24 h; in short: as §1
# [7] = tested on: Morganella morganii; assay: Antibacterial activity against multidrug-resistant Morganella morganii 07-09 after 24 hrs by broth dilution method; type: functional; settings: 07-09, 24 h
# In short: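 Mueller-Hinton broth microdilution following CLSI. Strains came from ATCC or clinical isolates. Final compound range 128 to 0.125 μg/mL by 2-fold dilution, inoculum 1 × 10^5 cfu/mL final. Incubated 24 h at 37 °C. MIC read as the lowest concentration showing no visible growth. Levofloxacin is the positive control.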
# [8] = tested on: Escherichia coli; assay: Antibacterial activity against Escherichia coli ATCC 25922 after 24 hrs by broth dilution method; type: functional; settings: ATCC 25922, 24 h; in short: as §1
# [9] = tested on: Candida albicans; assay: Antifungal activity against Candida albicans ATCC 10231 after 24 hrs by broth dilution method; type: functional; settings: ATCC 10231, 24 h; in short: as §1
# [10] = tested on: A549; assay: Cytotoxicity against human A549 cells after 96 hrs by MTT assay; type: functional, cell-based; settings: A549, 96 h
# [11] = tested on: HepG2; assay: Cytotoxicity against human […] cells after 96 hrs by MTT assay; type: functional, cell-based; settings: HepG2, 96 h
# [12] = tested on: HeLa; assay: Cytotoxicity against human HeLa cells after 96 hrs by MTT assay; type: functional, cell-based
SMILES,MIC [1] [µg/mL],MIC [2] [µg/mL],MIC [3] [µg/mL],MIC [4] [µg/mL],MIC [5] [µg/mL],MIC [6] [µg/mL],MIC [7] [µg/mL],MIC [8] [µg/mL],MIC [9] [µg/mL],pIC50 [10],pIC50 [11],pIC50 [12]
CC(=O)N[C@@H](CCCN)CC(=O)N[C@@H]1[C@H](O)[C@@H](O)[C@@H](COC(N)=O)O[C@H]1/N=C1\N[C@@H]2[C@H](O)CNC(=O)[C@H]2N1,> 128,> 128,> 128,> 128,> 128,> 128,> 128,> 128,> 128,< 5.00,< 5.00,< 5.00
CC(=O)N[C@@H](CCCN)CC(=O)N[C@@H]1[C@H](O)[C@@H](O)[C@@H](COC(N)=O)O[C@H]1/N=C1\N[C@H]([C@H](O)CN)[C@@H](C(=O)O)N1,> 128,> 128,> 128,> 128,> 128,> 128,> 128,> 128,> 128,< 5.00,< 5.00,< 5.00
CC(=O)N[C@@H](CCCN)CC(=O)N[C@@H]1[C@H](O)[C@@H](O)[C@@H](COC(N)=O)O[C@H]1/N=C1\N[C@@H]2[C@H](O)CNC(=O)[C@@H]2N1,> 128,> 128,> 128,> 128,> 128,> 128,> 128,> 128,> 128,< 5.00,< 5.00,< 5.00
CC(=O)N[C@@H](CCCN)CC(=O)N[C@@H]1[C@H](O)[C@@H](O)[C@@H](COC(N)=O)O[C@@H]1/N=C1\N[C@@H]2[C@H](O)CNC(=O)[C@H]2N1,> 128,> 128,> 128,> 128,> 128,> 128,> 128,> 128,> 128,< 5.00,< 5.00,< 5.00
NCCC[C@H](N)CC(=O)NCCC[C@H](N)CC(=O)N[C@@H]1[C@H](O)[C@@H](O)[C@@H](COC(N)=O)O[C@H]1/N=C1\N[C@@H]2[C@H](O)CNC(=O)[C@H]2N1,> 128,> 128,16,64,> 128,> 128,> 128,> 128,32,< 5.00,< 5.00,< 5.00
CC(=O)N[C@@H](CCCNC(=O)C[C@@H](N)CCCNC(=O)C[C@@H](N)CCCN)CC(=O)N[C@@H]1[C@H](O)[C@@H](OC(N)=O)[C@@H](CO)O[C@H]1NC1=N[C@@H]2C(=O)NC[C@@H](O)[C@H]2N1,> 128,> 128,> 128,> 128,> 128,> 128,> 128,> 128,> 128,< 5.00,< 5.00,< 5.00
CC(=O)N[C@@H](CCCNC(=O)C[C@@H](N)CCCN)CC(=O)N[C@@H]1[C@H](O)[C@@H](OC(N)=O)[C@@H](CO)O[C@H]1/N=C1\N[C@@H]2[C@H](O)CNC(=O)[C@H]2N1,> 128,> 128,> 128,> 128,> 128,> 128,> 128,> 128,> 128,< 5.00,< 5.00,< 5.00
C[C@H]1COc2c(N3CCN(C)CC3)c(F)cc3c(=O)c(C(=O)O)cn1c23.C[C@H]1COc2c(N3CCN(C)CC3)c(F)cc3c(=O)c(C(=O)O)cn1c23.O [LEVOFLOXACIN],0.12,0.5,0.12,1,0.5,0.25,16,–,> 128,–,–,–
NCCC[C@H](N)CC(=O)NCCC[C@H](N)CC(=O)N[C@@H]1[C@H](O)[C@@H](OC(N)=O)[C@@H](CO)O[C@H]1NC1=N[C@@H]2C(=O)NC[C@@H](O)[C@H]2N1 [STREPTOTHRICIN E],4,64,1,4,16,64,4,16,1,< 5.00,< 5.00,< 5.00
